Results taken from ChEMBL document CHEMBL1135396, “Synthesis and inotropic activity of 1-(O-aminoalkyloximes) of perhydroindene derivatives as simplified digitalis-like compounds acting on the Na(+),K(+)-ATPase” (J Med Chem, 2002).

Key:
[1] = organism: Cavia porcellus; assay: Concentration of compound to obtain maximum inotropic activity on electrically driven guinea pig left atrium; assay type: functional, Cardiac atrium
Procedure, shortened: (§1)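 Electrically paced guinea pig left atria (platinum electrodes, 1 Hz, 1 ms pulses at twice threshold voltage) were equilibrated for 60 min. Cumulative compound concentrations were then added, each left in contact until maximal response or arrhythmias appeared. Force of contraction was recorded.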

[2] = organism: Cavia porcellus; assay: Maximal increase in force of contraction in electrically driven guinea pig left atrium; assay type: functional, Cardiac atrium; procedure, shortened: as §1
[3] = target: Sodium/potassium-transporting ATPase; assay: 50% displacement of the specific [3H]ouabain binding from the dog kidney Na+/K+ ATPase; assay type: protein-complex assay, Canis lupus familiaris
Procedure, shortened: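 [3H]ouabain binding was measured on isolated, purified dog kidney Na+,K+-ATPase (α1 isoform), with compounds used within 1–4 h of dissolution.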

[4] = organism: Cavia porcellus; assay: Concentration of compound producing 50% of the maximal increase in force of contraction in electrically driven guinea pig left atrium; assay type: functional; settings: Cardiac atrium
Procedure, shortened: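 Whole guinea pig left atria were paced through platinum electrodes with 1 Hz square-wave pulses (1 ms, twice threshold voltage) and equilibrated for 60 min. Compounds were then added cumulatively, each concentration held until maximal response or arrhythmia. The concentration giving half-maximal increase in contractile force was calculated from concentration–response curves.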

[5] = target: Sodium/potassium-transporting ATPase; assay: 30% displacement of the specific [3H]ouabain binding from the dog kidney Na+/K+ ATPase; assay type: protein-complex assay, Canis lupus familiaris
[6] = target: Sodium/potassium-transporting ATPase; assay: 45% displacement of the specific [3H]ouabain binding from the dog kidney Na+/K+ ATPase; assay type: protein-complex assay, Canis lupus familiaris
[7] = target: Sodium/potassium-transporting ATPase; assay: 35% displacement of the specific [3H]-ouabain binding from the dog kidney Na+/K+ ATPase; assay type: protein-complex assay, Canis lupus familiaris
[8] = target: Sodium/potassium-transporting ATPase; assay: 20% displacement of the specific [3H]ouabain binding from the dog kidney Na+/K+ ATPase; assay type: protein-complex assay, Canis lupus familiaris

Row | SMILES | IC50 [3] | also measured
1 | C[C@]12CC[C@H](O)C[C@H]1CC[C@@H]1[C@@H]2CC[C@]2(C)[C@@H](/C=C/C=N/OCCN)CC[C@]12O | 0.016 µM | Concentration giving maximal inotropic effect [1]: 0.3 µM; Increase (Emax) [2]: 155%
2 | CN(C)CCO/N=C/C=C/[C@H]1CC[C@]2(O)[C@@H]3CC[C@@H]4C[C@@H](O)CC[C@]4(C)[C@H]3CC[C@]12C | 0.025 µM | Concentration giving maximal inotropic effect [1]: 0.3 µM; Increase (Emax) [2]: 191%
3 | CN(C)CCO/N=C/[C@H]1CC[C@]2(O)[C@@H]3CC[C@@H]4C[C@@H](O)CC[C@]4(C)[C@H]3CC[C@]12C | 0.04 µM | Increase (Emax) [2]: 39%
4 | CN(C)CCO/N=C/[C@H]1CC[C@]2(O)CC([C@H]3CC[C@@H](O)CC3)CC[C@]12C (some centres not stated) | 1.6 µM | 
5 | CN(C)CCO/N=C/[C@H]1CC[C@]2(O)CC([C@H]3CC[C@H](O)CC3)CC[C@]12C (some centres not stated) | 1 µM | 
6 | CN(C)CCO/N=C/[C@H]1CC[C@]2(O)C[C@@H](c3ccc(O)cc3)CC[C@]12C | 2.5 µM | 
7 | CN(C)CCO/N=C/C=C/[C@H]1CC[C@]2(O)C[C@@H](C3CCCCC3)CC[C@]12C | 1 µM | Concentration giving maximal inotropic effect [1]: 100 µM; Increase (Emax) [2]: 50%; EC50 [4]: 20 µM
8 | CN(C)CCO/N=C/CC[C@H]1CC[C@]2(O)C[C@@H](C3CCCCC3)CC[C@]12C | 5 µM | 
9 | CC(/C=N/OCCN(C)C)=C\[C@H]1CC[C@]2(O)C[C@@H](C3CCCCC3)CC[C@]12C | 2 µM | 
10 | Cc1ccc([C@H]2CC[C@]3(C)[C@@H](/C=N/OCCN(C)C)CC[C@]3(O)C2)cc1 | 10 µM | 
11 | CN(C)CCO/N=C/[C@H]1CC[C@]2(O)C[C@H](c3ccccc3)CC[C@]12C |  | IC50 [5]: > 100 µM
12 | CN(C)CCCO/N=C/[C@H]1CC[C@]2(O)C[C@@H](C3CCCCC3)CC[C@]12C | 3.2 µM | 
13 | C[C@]12CC[C@H](c3ccc(CO)cc3)C[C@@]1(O)CC[C@@H]2/C=N/OCCN | 2.5 µM | 
14 | CN(C)CCO/N=C/[C@H]1CC[C@]2(O)C[C@H](Cc3ccccc3)CC[C@]12C |  | IC50 [6]: > 100 µM
15 | CN(C)CCCCO/N=C/[C@H]1CC[C@]2(O)C[C@@H](C3CCCCC3)CC[C@]12C | 10 µM | 
16 | CN(C)CCONC[C@H]1CC[C@]2(O)C[C@@H](c3ccccc3)CC[C@]12C | 10 µM | 
17 | CN(C)CCO/N=C/[C@H]1CC[C@]2(O)C[C@@H](C3CCCCC3)CC[C@]12C | 1.6 µM | Concentration giving maximal inotropic effect [1]: 100 µM; Increase (Emax) [2]: 70%; EC50 [4]: 12 µM
18 | C[C@]12CC[C@H](c3cccc(CO)c3)C[C@@]1(O)CC[C@@H]2/C=N/OCCN | 2.5 µM | 
19 | C[C@]12CC[C@H](C3CCCCC3)C[C@@]1(O)CC[C@@H]2/C=C/C=N/N=C(N)N | 16 µM | 
20 | CN(C)CCO/N=C/[C@H]1CC[C@]2(O)C[C@@H](c3ccc(CO)cc3)CC[C@]12C | 8 µM | 
21 | Cc1cccc([C@H]2CC[C@]3(C)[C@@H](/C=N/OCCN(C)C)CC[C@]3(O)C2)c1 | 5 µM | 
22 | C[C@]12CC[C@H](C3CCCCC3)C[C@@]1(O)CC[C@@H]2C1=CC(=O)OC1 |  | IC50 [5]: > 10 µM
23 | C[C@]12CC[C@H](c3ccccc3)C[C@@]1(O)CC[C@@H]2/C=N/OCCN | 4 µM | 
24 | C[C@]12CC[C@H](C3CCCCC3)C[C@@]1(O)CC[C@@H]2/C=N/OCCCN | 0.8 µM | 
25 | C[C@]12CC[C@H](C3CCCCC3)C[C@@]1(O)CC[C@@H]2C/C=N\OCCN | 1.6 µM | 
26 | CN(C)CCO/N=C/[C@H]1CC[C@]2(O)C[C@@H](c3cccc(O)c3)CC[C@]12C | 10 µM | 

Row | SMILES | IC50 [3] | also measured
27 | C[C@]12CC[C@H](C3CCCCC3)C[C@@]1(O)CC[C@@H]2/C=N/OCCCCN | 13 µM | 
28 | CN(C)CCO/N=C/[C@H]1CC[C@]2(O)C[C@@H](c3cccnc3)CC[C@]12C | 13 µM | 
29 | C[C@]12CC[C@H](c3ccccc3)C[C@@]1(O)CC[C@@H]2/C=N/N=C(N)N |  | IC50 [7]: > 100 µM
30 | CN(C)CCO/N=C/[C@H]1CC[C@]2(O)C[C@@H](c3cccc(CO)c3)CC[C@]12C | 5 µM | 
31 | CC(/C=N/N=C(N)N)=C\[C@H]1CC[C@]2(O)C[C@@H](C3CCCCC3)CC[C@]12C |  | IC50 [7]: > 100 µM
32 | C[C@]12CC[C@H](C3CCCCC3)C[C@@]1(O)CC[C@@H]2CC/C=N/OCCN | 3.2 µM | 
33 | CN(C)CCO/N=C/[C@H]1CC[C@]2(O)C[C@H](CC3CCCCC3)CC[C@]12C | 100 µM | 
34 | C[C@]12CC[C@H](C3CCCCC3)C[C@@]1(O)CC[C@@H]2/C=C/C=N/OCCN | 1 µM | Concentration giving maximal inotropic effect [1]: 100 µM; Increase (Emax) [2]: 90%; EC50 [4]: 15 µM
35 | CN(C)CCO/N=C/[C@H]1CC[C@]2(O)C[C@@H](c3ccc(OCCN(C)C)cc3)CC[C@]12C | 1 µM | 
36 | Cc1cccc([C@H]2CC[C@]3(C)[C@@H](/C=N/OCCN)CC[C@]3(O)C2)c1 | 3.2 µM | 
37 | CN(C)CCO/N=C/[C@H]1CC[C@]2(O)C[C@@H](c3ccncc3)CC[C@]12C | 2.5 µM | 
38 | CN(C)CCO/N=C/[C@H]1CC[C@]2(O)C/C(=C\c3ccccc3)CC[C@]12C | 8 µM | 
39 | CN(C)CCO/N=C/[C@H]1CC[C@]2(O)C/C(=C/c3ccccc3)CC[C@]12C | 50 µM | 
40 | CN(C)CCO/N=C/[C@H]1CC[C@]2(O)C[C@@H](Cc3ccccc3)CC[C@]12C | 3.2 µM | 
41 | CC(/C=N/OCCN)=C\[C@H]1CC[C@]2(O)C[C@@H](C3CCCCC3)CC[C@]12C | 1.3 µM | 
42 | C[C@]12CC[C@H](C3CCCCC3)C[C@@]1(O)CC[C@@H]2/C=N/OCCN | 1 µM | 
43 | C[C@]12CC[C@H](c3ccccc3)C[C@@]1(O)CC[C@@H]2CNOCCN | 20 µM | 
44 | Cc1ccc([C@H]2CC[C@]3(C)[C@@H](/C=N/OCCN)CC[C@]3(O)C2)cc1 | 6.3 µM | 
45 | CN(C)CCO/N=C/[C@H]1CC[C@]2(O)C[C@@H](c3ccccc3)CC[C@]12C | 3.2 µM | 
46 | C[C@]12CCCC[C@@]1(O)CC[C@@H]2/C=N/OCCCN |  | IC50 [8]: > 100 µM
47 | CN(C)CCO/N=C/[C@H]1CC[C@]2(O)C[C@@H](CC3CCCCC3)CC[C@]12C | 4 µM | 
48 | C[C@]12CC[C@H](C3CCCCC3)C[C@@]1(O)CC[C@@H]2/C=N/N=C(N)N | 63 µM | 
49 | CN(C)CCO/N=C\C[C@H]1CC[C@]2(O)C[C@@H](C3CCCCC3)CC[C@]12C | 1.6 µM | 
50 | C[C@]12CC[C@H](O)C[C@H]1CC[C@@H]1[C@@H]2CC[C@]2(C)[C@@H](C3=CC(=O)OC3)CC[C@]12O [DIGITOXIGENIN] |  | Concentration giving maximal inotropic effect [1]: 3 µM; Increase (Emax) [2]: 200%
51 | C[C@H]1O[C@@H](O[C@H]2[C@@H](O)C[C@H](O[C@H]3[C@@H](O)C[C@H](O[C@H]4CC[C@@]5(C)[C@H](CC[C@@H]6[C@@H]5C[C@@H](O)[C@]5(C)[C@@H](C7=CC(=O)OC7)CC[C@]65O)C4)O[C@@H]3C)O[C@@H]2C)C[C@H](O)[C@@H]1O [DIGOXIN] |  | Concentration giving maximal inotropic effect [1]: 1 µM; Increase (Emax) [2]: 184%
